Laboratory results as given in ChEMBL document CHEMBL1143291, “Synthesis and structure-activity relationships of novel, substituted 5,6-dihydrodibenzo[a,g]quinolizinium P2X7 antagonists” (Bioorg Med Chem Lett, 2009).
The source made the active and inactive calls. The calls are words filed in the database; no cut-off is given here.

Legend:
THP-1 [1] = test: Inhibition of Bz-ATP-induced IL1-beta release in LPS/IFN-gamma-differentiated human THP1 cells by ELISA; format: functional, cell-based
Method in brief: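 Full concentration–response curves used THP-1 cells differentiated for 3 h with 25 ng/ml LPS and 10 ng/ml IFNγ. Cells were preincubated 30 min with compound, then stimulated 30 min with 1 mM BzATP. Mature IL-1β in the centrifuged supernatant was quantified by ELISA.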

P2X purinoceptor 7 = target: T1, P2X purinoceptor 7 (Homo sapiens, UniProt Q99572); test: Antagonist activity at human P2X7 receptor expressed in HEK293 cells assessed as inhibition of BzATP-induced fluorescent ethidium accumulation; format: functional, cell-based
T1 sequence (Q99572 whole entry): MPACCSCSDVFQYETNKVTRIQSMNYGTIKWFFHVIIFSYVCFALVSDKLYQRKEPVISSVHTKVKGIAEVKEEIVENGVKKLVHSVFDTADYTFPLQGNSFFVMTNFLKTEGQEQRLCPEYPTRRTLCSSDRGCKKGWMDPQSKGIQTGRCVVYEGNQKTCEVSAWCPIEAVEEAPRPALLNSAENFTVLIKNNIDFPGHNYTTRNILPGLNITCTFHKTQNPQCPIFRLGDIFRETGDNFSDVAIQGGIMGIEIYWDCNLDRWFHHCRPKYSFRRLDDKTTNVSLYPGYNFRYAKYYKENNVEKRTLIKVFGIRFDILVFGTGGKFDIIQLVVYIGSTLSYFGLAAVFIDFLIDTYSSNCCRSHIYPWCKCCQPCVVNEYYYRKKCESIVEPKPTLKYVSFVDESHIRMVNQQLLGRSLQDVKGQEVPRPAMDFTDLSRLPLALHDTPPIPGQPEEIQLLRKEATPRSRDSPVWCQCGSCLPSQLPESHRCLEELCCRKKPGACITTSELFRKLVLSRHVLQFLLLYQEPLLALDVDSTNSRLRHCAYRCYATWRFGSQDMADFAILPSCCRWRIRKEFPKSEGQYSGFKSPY
Method in brief: (§1)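 Adherent HEK293 cells stably transfected with human P2X7 cDNA were preincubated 30 min with compound. They were then resuspended at 2.5 × 10^6 cells/ml in 20 mM HEPES pH 7.4 with 140 mM KCl, 5 mM glucose, 1 mM EDTA and 0.1 mM ethidium bromide. BzATP was added to 1 mM for 120 min at 37 °C. Ethidium uptake was read by fluorescence (ex 530/20, em 590/20 nm).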

THP-1 [2] = test: Inhibition of Bz-ATP-induced IL1-beta release in LPS/IFN-gamma-differentiated human THP1 cells at 1 uM by ELISA; format: functional
Method in brief: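 THP-1 cells were differentiated for 3 h with 25 ng/ml LPS plus 10 ng/ml IFNγ. They were preincubated 30 min with 1 µM compound, then stimulated with 1 mM BzATP for 30 min. Supernatants were collected by centrifugation (1000 rpm, 5 min) and mature human IL-1β was measured by ELISA. Results are mean ± SD percent inhibition, n = 3.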

[3] = target: T2, P2X purinoceptor 7 (Homo sapiens) (UniProt Q99572); test: Antagonist activity at human P2X7 receptor expressed in HEK293 cells assessed as inhibition of BzATP-induced fluorescent ethidium accumulation at 8 uM; format: functional, cell-based; method in brief: as §1
T2 sequence (whole entry): T1 sequence (Q99572 whole entry)

CN([C@@H](Cc1ccc(OS(=O)(=O)c2cccc3cnccc23)cc1)C(=O)N1CCN(c2ccccc2)CC1)S(=O)(=O)c1cccc2cnccc12
IC50 (THP-1 [1]): 81 nM | IC50 (P2X purinoceptor 7): 340 nM | inhibition at 1 µM (THP-1 [2]): 79%

CCc1c2[n+](cc3c(OCc4ccc(OCc5ccccc5)cc4)c(OC)ccc13)CCc1cc(OC)c(OC)cc1-2
IC50 (P2X purinoceptor 7): 2810 nM | Activity (THP-1 [2]): inactive

C=CCc1c2[n+](cc3c(OC)c(OC)ccc13)CCc1cc3c(cc1-2)OCO3
IC50 (P2X purinoceptor 7): 440 nM | inhibition at 1 µM (THP-1 [2]): 71%

CCc1c2[n+](cc3c(OCc4cccc(Cl)c4)c(OC)ccc13)CCc1cc(OC)c(OC)cc1-2
IC50 (P2X purinoceptor 7): 2660 nM | inhibition at 1 µM (THP-1 [2]): 7%

CC[C@@H]1c2ccc(OC)c(OC)c2CN2CCc3cc4c(cc3[C@H]12)OCO4 (racemic)
IC50 (P2X purinoceptor 7): 560 nM | inhibition at 1 µM (THP-1 [2]): 34%

CCc1c2[n+](cc3c(OCc4ccc(C(C)(C)C)cc4)c(OC)ccc13)CCc1cc(OC)c(OC)cc1-2
IC50 (P2X purinoceptor 7): 1260 nM | inhibition at 1 µM (THP-1 [2]): 33%

CCc1c2[n+](cc3c(OCc4ccc(-c5ccccc5)cc4)c(OC)ccc13)CCc1cc(OC)c(OC)cc1-2
IC50 (P2X purinoceptor 7): 3220 nM | Activity (THP-1 [2]): inactive

CCc1c2[n+](cc3c(OCc4ccccc4C(F)(F)F)c(OC)ccc13)CCc1cc(OC)c(OC)cc1-2
IC50 (P2X purinoceptor 7): 2560 nM | inhibition at 1 µM (THP-1 [2]): 13%

CCc1c2[n+](cc3c(OCc4cc(OC)c(OC)cc4[N+](=O)[O-])c(OC)ccc13)CCc1cc(OC)c(OC)cc1-2
IC50 (THP-1 [1]): 175 nM | IC50 (P2X purinoceptor 7): 170 nM | inhibition at 1 µM (THP-1 [2]): 83%

COc1cc(Cc2c3[n+](cc4c(OC)c(OC)ccc24)CCc2cc4c(cc2-3)OCO4)cc(OC)c1
IC50 (P2X purinoceptor 7): 260 nM | inhibition at 1 µM (THP-1 [2]): 39%

CCc1c2[n+](cc3c(OCc4cc(C)ccc4C)c(OC)ccc13)CCc1cc(OC)c(OC)cc1-2
IC50 (P2X purinoceptor 7): 1530 nM | inhibition at 1 µM (THP-1 [2]): 8%

CCc1c2[n+](cc3c(OC)c(OC)ccc13)CCc1cc3c(cc1-2)OCO3
IC50 (P2X purinoceptor 7): 350 nM | inhibition at 1 µM (THP-1 [2]): 73%

CCCC(I)c1c2[n+](cc3c(OC)c(OC)ccc13)CCc1cc3c(cc1-2)OCO3 (centres undefined)
IC50 (P2X purinoceptor 7): 420 nM | inhibition at 1 µM (THP-1 [2]): 54%

COc1ccc2cc3[n+](cc2c1OC)CCc1cc2c(cc1-3)OCO2
inhibition [3]: 7.03%

CCCc1c2[n+](cc3c(OC)c(OC)ccc13)CCc1cc(OC)c(OC)cc1-2
IC50 (P2X purinoceptor 7): 500 nM

CCc1c2[n+](cc3c(OCc4ccccc4C)c(OC)ccc13)CCc1cc(OC)c(OC)cc1-2
IC50 (P2X purinoceptor 7): 5020 nM | Activity (THP-1 [2]): inactive

CCc1c2[n+](cc3c(OCc4ccc(F)cc4C(F)(F)F)c(OC)ccc13)CCc1cc(OC)c(OC)cc1-2
IC50 (P2X purinoceptor 7): 820 nM | inhibition at 1 µM (THP-1 [2]): 13%

COc1cc2c(cc1OC)-c1cc3ccc(OC)c(OC)c3c[n+]1CC2
Activity [3]: inactive

CCc1c2[n+](cc3c(OCc4cc([N+](=O)[O-])ccc4OC)c(OC)ccc13)CCc1cc(OC)c(OC)cc1-2
IC50 (P2X purinoceptor 7): 420 nM | inhibition at 1 µM (THP-1 [2]): 42%

CCc1c2[n+](cc3c(OCc4cc(C)ccc4[N+](=O)[O-])c(OC)ccc13)CCc1cc(OC)c(OC)cc1-2
IC50 (P2X purinoceptor 7): 730 nM | inhibition at 1 µM (THP-1 [2]): 40%

COc1ccc2c(c[n+](C)c3c4cc5c(cc4ccc23)OCO5)c1OC
Activity (THP-1 [2]): inactive

COc1cc2c(cc1OC)-c1c(CC3CCCCC3)c3ccc(OC)c(OC)c3c[n+]1CC2
IC50 (P2X purinoceptor 7): 1120 nM | inhibition at 1 µM (THP-1 [2]): 17%

CCc1c2[n+](cc3c(OCc4ccc(Cl)nc4)c(OC)ccc13)CCc1cc(OC)c(OC)cc1-2
IC50 (P2X purinoceptor 7): 4410 nM | inhibition at 1 µM (THP-1 [2]): 33%

CCc1c2[n+](cc3c(OCc4cccc([N+](=O)[O-])c4C)c(OC)ccc13)CCc1cc(OC)c(OC)cc1-2
IC50 (P2X purinoceptor 7): 5400 nM

COc1ccc2c(Cc3c(F)cccc3Cl)c3[n+](cc2c1OC)CCc1cc2c(cc1-3)OCO2
IC50 (P2X purinoceptor 7): 400 nM | inhibition at 1 µM (THP-1 [2]): 50%

CCc1c2[n+](cc3c(OCc4ccc(Br)cc4)c(OC)ccc13)CCc1cc(OC)c(OC)cc1-2
IC50 (P2X purinoceptor 7): 2600 nM | inhibition at 1 µM (THP-1 [2]): 5%
